In the library only some 1.5% were active in any assay of this set; here they are far more common.
FLuc stim CS: affects firefly luciferase, flagging false hits in luciferase stimulation screens. ATPlite luciferase biochemical, luminescence, 10 min; 0 = ATP-free wells, 1 = DMSO control. 200,000 tested, under 10 active. activation factor at 10 µM. AID 1027;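 active means luciferase activation factor, scaled between plate controls, of at least 2 with compound at 10 µM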
Target sequence (P08659 whole entry, looked up): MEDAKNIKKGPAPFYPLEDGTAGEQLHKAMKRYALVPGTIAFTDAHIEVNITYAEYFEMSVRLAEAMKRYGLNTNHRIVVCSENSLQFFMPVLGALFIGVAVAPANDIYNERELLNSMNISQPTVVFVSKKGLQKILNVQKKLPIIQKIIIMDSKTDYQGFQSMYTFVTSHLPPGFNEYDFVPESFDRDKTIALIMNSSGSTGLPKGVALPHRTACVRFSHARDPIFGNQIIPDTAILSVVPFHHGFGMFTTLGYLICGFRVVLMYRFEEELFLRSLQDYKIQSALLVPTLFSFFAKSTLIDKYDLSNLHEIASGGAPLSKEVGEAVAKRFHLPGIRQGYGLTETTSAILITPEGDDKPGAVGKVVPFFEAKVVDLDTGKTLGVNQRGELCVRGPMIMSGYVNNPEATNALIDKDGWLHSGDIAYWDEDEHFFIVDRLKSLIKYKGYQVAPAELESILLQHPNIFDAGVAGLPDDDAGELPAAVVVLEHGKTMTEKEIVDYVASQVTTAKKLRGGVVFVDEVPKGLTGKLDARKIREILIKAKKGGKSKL
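Assay system: Luciferase/luciferin reagent mix; Medium: PBS as buffer for the ATP substrate; Dosing: test compounds dosed from 2 mM stocks in 100% DMSO; Times: 10 min, room temperature; Signal: luminescence from luciferase reaction; Read-out: luciferase activation; Controls: No-ATP low control, compound-free enzyme-plus-ATP high control.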
TRAIL sens C8: sensitizes caspase-8 expressing cells to TRAIL; NB7+C8 cells + TRAIL, ATPlite viability luminescence; AID 624354; inhibition (viability loss, TRAIL sensitization), % at 10 µM; 1% of 360,000 active;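 active means compounds causing at least 50% loss of cell viability in the single-dose screen, relative to plate controls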
PPC-1+TRAIL kill: PPC-1 cancer cell killing with TRAIL present; PPC-1 cells + TRAIL, ATPLite viability luminescence; cell killing (% activity), % at 4 µM or 5 µM; 0.41% of 220,000 active;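 active means cell killing above 50% in the first pass at 4 µM, then a duplicate retest at 5 µM averaging 50% or more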
FLuc inh counter: counter-screen for luciferase assay inhibitors: firefly luciferase inhibition; inhibition, % at 10 µM; ATPLite firefly luciferase biochemical luminescence, 10 min; 1.5% of 200,000 active; P08659;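 active means inhibition above about 50% when tested at 10 µM, limit read from the data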
PPC1 cytotox: PPC-1 cell cytotoxicity; 50% of 1,200 active; cytotoxicity, % at 5 µM; PPC-1 viability, ATPlite luminescence, overnight; shares compounds with PPC-1+TRAIL kill;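 active means reconfirmed compounds whose average cytotoxicity reaches 50% or more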
A number is an active result; . = inactive; / = no result shown.

SMILES | FLuc stim CS | TRAIL sens C8 | PPC-1+TRAIL kill | FLuc inh counter | others
CCCCN(C(=O)CSc1nnc(Nc2ccc(C)c(C)c2)s1)c1c(N)n(Cc2ccccc2)c(=O)[nH]c1=O | . | . | . | 63 | PPC1 cytotox=.
CC(C)CC(=O)C1=C(O)C(=O)N(Cc2ccccc2)C1c1ccccc1 (stereo unspecified) | / | . | / | /
CCOc1ccc(-n2c(SC)nc3c(c2=O)SCC3)cc1 | . | . | . | . | PPC1 cytotox=.
Cc1cccc(C)c1N(C(=O)c1ccco1)C(C(=O)NC1CCCC1)c1ccncc1 (stereo unspecified) | / | . | / | /
O=C1CCC(=O)N1c1ccc(CSc2nc3ccccc3[nH]2)cc1 | . | . | . | .
Nc1ccc2nc(-c3ccccc3)sc2c1 | . | 76 | 68 | 90 | PPC1 cytotox=68
O=C(O)c1cc(S(=O)(=O)N2CCN(C(c3ccccc3)c3ccccc3)CC2)ccc1Cl | / | . | / | /
CC(NC(=O)c1ccc(Cl)c(S(=O)(=O)NC2CC2)c1)c1ccco1 (stereo unspecified) | / | . | / | /
N#Cc1ccccc1NC(=O)CNc1ccccc1N1CCCCC1 | . | . | . | . | PPC1 cytotox=.
COc1ccc(-c2cc3nc(CCl)[nH]c(=O)c3s2)cc1 | / | 91 | / | /
O=C(Nc1nc(-c2ccccn2)cs1)C12CC3CC(CC(O)(C3)C1)C2 | . | 59.6 | . | 82.6 | PPC1 cytotox=.
NC(=O)C1CCN(C(=O)c2cccc(S(=O)(=O)N3CCCC3)c2)CC1 | / | . | / | /
O=C(Nc1ccccc1)Nc1ncc([N+](=O)[O-])s1 | . | 55 | . | .
COc1cccc(/C=N/NC(=O)N/N=C/c2cccc(OC)c2O)c1O | / | . | / | /
O=c1c(Cl)c(N2CCOCC2)cnn1-c1nc2ccccc2[nH]1 | . | . | . | 70.6 | PPC1 cytotox=.
COc1ccc(OC)c2nc(-c3ccc4c(c3)OCO4)ccc12 | / | . | / | /
Cn1cnnc1SCC(=O)NNC(=O)c1ccc([N+](=O)[O-])cc1 | / | . | / | /
CC1CN/C(=C\C(=O)c2ccccc2)C(=O)N1 (stereo unspecified) | . | . | . | .
O=C(COc1ccccc1Cl)N1CCNC1=O | / | . | / | /
Cc1cc(Br)ccc1NC(=O)CN(C)C(=O)c1ccc2ccccc2n1 | / | . | / | /
COc1cc2nc(CN(C)Cc3ccc(C(C)(C)C)cc3)[nH]c(=O)c2cc1OC | . | 65.0 | 58.8 | 84.8 | PPC1 cytotox=58.1
CCN(CC)CCCNc1nc2cc(OC)c(OC)cc2c2nc(-c3ccccc3)nn12 | . | . | . | . | PPC1 cytotox=.
CCCOc1ccc(C(F)(F)F)cc1NC(=O)C1CC(=O)N(Cc2ccco2)C1 (stereo unspecified) | / | . | / | /
CC(C)c1ccc(NC(=O)CN(C)C2=NS(=O)(=O)c3ccccc32)cc1 | / | . | / | /
COC(=O)c1nc2ccc(N3CCOCC3)cc2c(C)c1C(=O)OC | . | 63 | . | 87 | PPC1 cytotox=.
SMILES | FLuc stim CS | TRAIL sens C8 | PPC-1+TRAIL kill | FLuc inh counter | others
CN(Cc1cccc(C(F)(F)F)c1)C(=O)C1CCC(=O)N(CC2CCCCC2)C1 (stereo unspecified) | / | . | / | /
Cc1ccc(-c2cc(C(=O)N/N=C\c3cnn(C)c3C)c3ccccc3n2)cc1C | . | . | 53 | . | PPC1 cytotox=.
O=C(COc1ccc(Cl)cc1)OCC(=O)N1CCCc2ccccc21 | . | . | . | .
CCC(=O)Nc1cccc(-c2cn3ccsc3n2)c1 | . | . | . | . | PPC1 cytotox=.
NC(=S)n1[nH]c(-c2ccc([N+](=O)[O-])cc2)c(N=Nc2ccccc2[N+](=O)[O-])c1=O | . | . | . | .
Cc1ccc(C(=O)Nc2nc3c(s2)CCCC3)o1 | . | 65.5 | 52.1 | 82.1 | PPC1 cytotox=53.0
c1ccc(-c2nc3cc4ccccc4cc3[nH]2)nc1 | . | 86.3 | 89.1 | 95.4 | PPC1 cytotox=90.0
c1ccc(CN=C2NN=C(c3ccccc3)CS2)cc1 | . | . | . | .
Cc1nc(-c2coc3cc(OCC(=O)O)ccc3c2=O)cs1 | . | 50.1 | . | 77.6 | PPC1 cytotox=.
COc1cc(C2c3c(oc4ccccc4c3=O)C(=O)N2c2nccs2)ccc1O (stereo unspecified) | / | . | . | /
COc1ccc(-c2cc(=Nc3ccc(C(=O)O)cc3)c3cc(C)ccc3o2)cc1 | . | . | . | 58.4 | PPC1 cytotox=.
CC1CCCN(S(=O)(=O)c2ccc(NC(=O)CNC3CCCC3)cc2)C1 (stereo unspecified) | / | . | / | /
CC(=O)Nc1cc(-c2ccccc2Cl)cn2c(-c3ccc(S(C)(=O)=O)cc3)cnc12 | / | . | / | /
Cc1ccc2nc(-c3sc4nc(C)cc(C)c4c3N)[nH]c2c1 | . | 56.0 | . | 63.8
C[C@@H]1CN([C@H](C)CO)C(=O)CCCn2cc(nn2)CO[C@H]1CN(C)C(=O)c1ccncc1 | / | . | / | /
COc1ccc(O)c(C(=O)CC(=O)c2ccccc2)c1 | . | / | 60 | . | PPC1 cytotox=58
O=C(Nc1ccc(-c2cn3ccsc3n2)cc1)C1CC1 | . | 68.8 | 61.3 | 87.2 | PPC1 cytotox=64.3
c1ccc2sc(NN=C3CCCCCC3)nc2c1 | . | 66 | 61 | 89 | PPC1 cytotox=64
C[C@H]1CN([C@@H](C)CO)C(=O)c2cc(C#Cc3ccccn3)cnc2O[C@@H]1CN(C)Cc1ccccc1 | / | . | / | /
Oc1c(N=Nc2ccccn2)ccc2ccccc12 | . | 74 | 82 | 91 | PPC1 cytotox=80
Cc1cccc(/C(N)=N/OC(=O)N2CCOCC2)c1 | . | . | . | .
O=C(Nc1nc2ccccc2[nH]1)c1cc2ccccc2o1 | . | 66.4 | 67.5 | 74.7 | PPC1 cytotox=68.7
Nc1ccc2nc(-c3cccc(-c4nc5ccc(N)cc5[nH]4)n3)[nH]c2c1 | / | . | / | /
c1ccc(OCc2nc3ccccc3s2)cc1 | . | . | . | .
C=CCNc1nc(-c2cc3ccccc3o2)cs1 | . | . | . | 76
SMILES | FLuc stim CS | TRAIL sens C8 | PPC-1+TRAIL kill | FLuc inh counter | others
CCCCC/C=C/C1=CC(=O)C[C@H](c2ccc(OC)c(OC)c2)C1 | / | . | / | /
CCOC(=O)[C@]12CCCC=C1N(Cc1ccc3c(c1)OCO3)C(=O)[C@H](CC(=O)N1CCC(c3ccccc3)CC1)C2 | / | . | / | /
COc1ccc2oc(C(=O)Nc3nc4ccccc4[nH]3)c(C)c2c1 | / | 69.1 | 58.6 | / | PPC1 cytotox=54.2
Nc1nc(Nc2ccc(Cl)cc2)nc2ccccc12 | . | 76.0 | 78.8 | 93.3 | PPC1 cytotox=79.9
COc1ccc(-c2cc(C(=O)NCC(c3ccco3)N(C)C)c3ccccc3n2)cc1OC (stereo unspecified) | / | . | / | /
COc1cc(/C=N/Nc2nncn2/N=C/c2ccc(O)c(OC)c2)ccc1O | . | 75 | 83 | 96 | PPC1 cytotox=83
CC1(C)CC(=O)c2sc(NC(=O)c3cccs3)nc2C1 | . | 85 | 77 | 95 | PPC1 cytotox=77
CC(=O)NS(=O)(=O)c1ccc(NC(=O)c2ccccn2)cc1 | . | . | . | .
COc1ccc(CCNC(=O)C2CCCN(S(=O)(=O)c3cccc4nonc34)C2)cc1OC (stereo unspecified) | . | . | . | . | PPC1 cytotox=.
CCOc1ccc(NC(=O)c2ccc(N)cc2)cc1 | . | . | . | 70.7 | PPC1 cytotox=.
CN(C)c1cccc(C(=O)N/N=C/c2ccccc2F)c1 | . | 78.6 | 61.5 | 95.1 | PPC1 cytotox=58.7
COc1ccc(CSc2nc3ccccc3[nH]2)cc1 | . | 69 | 58 | 82 | PPC1 cytotox=55
COc1cccc(-c2noc(-c3ccc4c(c3)OCO4)n2)c1 | . | 66.0 | 59.5 | 82.4 | PPC1 cytotox=62.2
C=CCn1c(=O)c2ccccc2n2c(SCC(=O)NC)nnc12 | / | . | / | /
O=C(CNC(=O)C1CCCCC1)NNC(=O)c1ccccc1Br | / | . | / | /
CCOCCCNC(=O)C1CCN(S(=O)(=O)c2ccc(C)cc2)CC1 | . | . | . | . | PPC1 cytotox=.
CC(=O)Nc1ccc(S(=O)(=O)NC2(C(F)(F)F)C(=O)Nc3c2c(=O)n(C)c(=O)n3C)cc1 (stereo unspecified) | . | . | . | . | PPC1 cytotox=.

Assay outcomes as filed in PubChem.
